Measured values: ChEMBL document CHEMBL1143612, “Combinatorial optimization of isatin-beta-thiosemicarbazones as anti-poxvirus agents” (J Med Chem, 2005)

Key:
HFF [1] = assay: Ratio of Effective concentration to inhibit vaccinia virus plaque formation to that of half maximal cytotoxic concentration in human foreskin fibroblast (HFF) cells; type: functional
HFF [2] = assay: Effective concentration required to inhibit cowpox virus plaque formation in human foreskin fibroblast (HFF) cells; type: functional, cell-based
HFF [3] = assay: Effective concentration required to inhibit vaccinia virus plaque formation in human foreskin fibroblast (HFF) cells; type: functional, cell-based
HFF [4] = assay: Half-maximal cytotoxic concentration in human foreskin fibroblast (HFF) cells; type: functional
Method in brief: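 Primary HFF cells seeded at 2.5 × 10^4/well in 96-well plates 24 h ahead. Exposed 7 d at 37 °C to drug in MEM/2% FBS, 1:5 serial dilutions, final 100 to 0.032 µg/mL.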

HFF [5] = assay: Ratio of Effective concentration to inhibit cowpox virus plaque formation to that of half maximal cytotoxic concentration in human foreskin fibroblast (HFF) cells; type: functional

Row | Structure (SMILES) | SI (HFF [1]) | EC50 (HFF [2]) [µM] | EC50 (HFF [3]) [µM] | CC50 (HFF [4]) [µM] | SI (HFF [5])
1 | NC(=S)/N=N/c1c(O)[nH]c2ccccc12 | >32 | 60 | 14 | > 454 | >7.6
2 | Nc1ccn(C[C@@H](CO)OCP(=O)(O)O)c(=O)n1.O.O [CIDOFOVIR] | >12 | 38 | 27 | > 317 | >8.3
3 | CN1C(=O)/C(=N\NC(N)=S)c2ccccc21 [METHISAZONE] | >129 | 14 | 3.3 | > 427 | >31
